Shown are actives, neighbours in structure and some others; about 4% of the full set was active somewhere.
KCNQ1 pot = potentiators or activators of human KCNQ1 potassium channel; P51787; CHO-K1 KCNQ1, thallium flux FluxOR fluorescence; hits give high values; B-score at 10 µM; hit rate 0.35% among 310,000;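 active means fluorescence ratio B-score, a plate-corrected score, at least three library SD, with initial intensity B-score within 5 SD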
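Test system: CHO-K1 cells stably expressing KCNQ1 / Medium: assay buffer / Also added: depolarizing K+/Tl+ stimulus, K2SO4 and Tl2SO4 each 12.5 mM in 5x stock / Incubation: 90 min dye loading and 20 min compound exposure, both at room temperature / Signal: thallium influx via FluxOR fluorescence, kinetic imaging / Evaluation: B score of baseline-normalized fluorescence ratio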
PHOSPHO1 block = inhibitors of human PHOSPHO1 phosphatase | Q8TCT1 | recombinant PHOSPHO1, absorbance phosphatase assay | inhibition, % at 13.3 µM | hit rate 1.1% among 290,000 | AID 1565; in the data active means inhibition above about 60%
KCNK3 block = human KCNK3 channel inhibition, primary screen. O14649. CHO-KCNK3 thallium flux, FluxOR fluorescence; hits give low values. hit rate 0.84% among 340,000. B-score at 10 µM;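 active means B-score under library mean minus 4 SD, starting fluorescence ratio at most library mean plus 5 SD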;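 further: more negative B-score means stronger inhibition of thallium flux through KCNK3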
KCNQ1 inh = inhibitors of human KCNQ1 potassium channel; P51787; CHO-K1 KCNQ1, FluxOR thallium flux fluorescence; hits give high values; B-score at 10 µM; hit rate 1.3% among 310,000;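 active means compounds whose thallium flux B-score, printed positive for inhibition, exceeds three library SD while starting fluorescence stays within three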;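 further: channel opened by potassium depolarization with thallium stimulus after 20 min compound exposure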
hERG rescue = shields human hERG channel from block by proarrhythmic agents. Q12809. CHO-hERG, FluxOR thallium flux, dofetilide IC70 present. activation (rescue from dofetilide block), less the hit threshold, % at 10 µM. hit rate 0.51% among 310,000;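 active means activation above the mean of controls blocked by dofetilide plus 5 SD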;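 further: thallium influx through hERG after potassium depolarization seen as dye fluorescence rise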
Target sequence (Q12809 whole entry, looked up): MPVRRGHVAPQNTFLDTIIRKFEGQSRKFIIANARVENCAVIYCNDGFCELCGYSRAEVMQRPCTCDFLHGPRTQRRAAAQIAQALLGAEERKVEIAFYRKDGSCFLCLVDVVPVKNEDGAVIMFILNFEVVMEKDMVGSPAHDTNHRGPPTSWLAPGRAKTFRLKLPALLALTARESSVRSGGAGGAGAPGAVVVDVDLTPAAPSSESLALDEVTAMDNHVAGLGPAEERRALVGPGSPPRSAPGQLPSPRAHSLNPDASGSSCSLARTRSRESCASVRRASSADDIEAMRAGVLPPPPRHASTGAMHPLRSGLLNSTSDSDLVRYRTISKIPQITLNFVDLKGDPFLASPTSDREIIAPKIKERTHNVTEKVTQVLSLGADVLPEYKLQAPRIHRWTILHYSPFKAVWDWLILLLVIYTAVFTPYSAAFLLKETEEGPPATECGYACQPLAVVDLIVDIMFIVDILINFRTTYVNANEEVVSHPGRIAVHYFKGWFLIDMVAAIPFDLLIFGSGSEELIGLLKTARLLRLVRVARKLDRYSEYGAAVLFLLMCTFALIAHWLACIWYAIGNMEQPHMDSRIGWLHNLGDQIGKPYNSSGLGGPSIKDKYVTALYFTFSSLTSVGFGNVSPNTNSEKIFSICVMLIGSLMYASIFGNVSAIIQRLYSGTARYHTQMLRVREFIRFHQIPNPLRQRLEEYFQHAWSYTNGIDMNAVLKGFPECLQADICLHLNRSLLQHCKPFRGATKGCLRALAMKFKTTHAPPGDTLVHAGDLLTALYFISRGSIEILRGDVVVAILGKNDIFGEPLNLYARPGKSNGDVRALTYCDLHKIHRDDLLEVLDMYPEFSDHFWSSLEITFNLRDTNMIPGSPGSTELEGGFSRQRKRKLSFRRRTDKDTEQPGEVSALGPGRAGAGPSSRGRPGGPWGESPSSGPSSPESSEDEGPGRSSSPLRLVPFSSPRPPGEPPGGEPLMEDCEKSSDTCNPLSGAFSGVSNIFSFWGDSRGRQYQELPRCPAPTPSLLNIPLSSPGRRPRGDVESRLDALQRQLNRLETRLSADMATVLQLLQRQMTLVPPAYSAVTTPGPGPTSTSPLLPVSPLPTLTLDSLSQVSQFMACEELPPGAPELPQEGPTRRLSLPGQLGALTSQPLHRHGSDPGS
KCNK9 block = inhibitors of human KCNK9 two-pore domain potassium channel; Q9NPC2; HEK293 KCNK9, FluxOR thallium flux fluorescence; hits give low values; B-score at 10 µM; hit rate 1.2% among 310,000;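 active means ratio B-score over 3 SD below the library mean, with starting fluorescence within 5 SD of its mean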;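 further: negative B-score means less thallium flux so channel inhibition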
* hit, by the source's call.

What do the screens show for `CCOc1ccc(/C=N/N(C)c2ccccc2)cc1OC`?
KCNQ1 pot: inactive; PHOSPHO1 block: 16; KCNK3 block: inactive; KCNQ1 inh: inactive; hERG rescue: -11; KCNK9 block: inactive

How did Cc1ccc(CNC(=O)Cn2cccc2C(=O)c2ccccc2C)cc1 do in these assays?
KCNQ1 pot: inactive; PHOSPHO1 block: -17; KCNK3 block: inactive; KCNQ1 inh: inactive; hERG rescue: -6; KCNK9 block: inactive

How did O=C(COC(=O)Cc1ccc(Cl)cc1)Nc1ccc(OC(F)F)cc1 do in these assays?
KCNQ1 pot: inactive; PHOSPHO1 block: -1; KCNK3 block: inactive; KCNQ1 inh: inactive; hERG rescue: -4; KCNK9 block: inactive

How did Cc1cccc(C2=NC(C(F)(F)F)(C(F)(F)F)c3c(n(-c4ccc(F)cc4)c(=O)[nH]c3=O)N2)c1 do in these assays?
KCNQ1 pot: inactive; PHOSPHO1 block: -6; KCNK3 block: inactive; KCNQ1 inh: inactive; hERG rescue: -7; KCNK9 block: inactive

Results for COc1cc(/C=N/NC(=O)C(=O)NCc2ccco2)cc(Cl)c1O ?
KCNQ1 pot: inactive; PHOSPHO1 block: 22; KCNK3 block: inactive; KCNQ1 inh: inactive; hERG rescue: -9; KCNK9 block: inactive

Results for O=C(Nc1ccccc1N1CCCCC1)c1cccc(Cl)c1 ?
KCNQ1 pot: inactive; KCNK3 block: inactive; KCNQ1 inh: inactive; hERG rescue: -5; KCNK9 block: inactive

What do the screens show for `CCOC(=O)N(Cc1ccccc1)Cc1ccc(C(=O)N[C@@H](Cc2ccccc2)C(=O)O)cc1`?
KCNQ1 pot: inactive; KCNK3 block: inactive; KCNQ1 inh: inactive; hERG rescue: -5; KCNK9 block: inactive

How did O=S(=O)(c1ccc2nnn(O)c2c1)N1CCCCC1 do in these assays?
KCNQ1 pot: inactive; PHOSPHO1 block: 6; KCNK3 block: inactive; KCNQ1 inh: inactive; hERG rescue: -11; KCNK9 block: inactive

What do the screens show for `CCCN(c1ccccc1F)S(=O)(=O)c1c[nH]c(C(=O)OC)c1`?
KCNQ1 pot: inactive; PHOSPHO1 block: 70*; KCNK3 block: inactive; KCNQ1 inh: inactive; hERG rescue: -5; KCNK9 block: inactive

What do the screens show for `O=C(c1ccc2snnc2c1)N1CCSCC1`?
KCNQ1 pot: inactive; PHOSPHO1 block: 99*; KCNK3 block: inactive; KCNQ1 inh: inactive; hERG rescue: -1; KCNK9 block: inactive

What do the screens show for `CC(C)CN(CC(C)C)S(=O)(=O)c1cc([N+](=O)[O-])ccc1N1CCCCCC1`?
KCNQ1 pot: inactive; PHOSPHO1 block: 26; KCNK3 block: inactive; KCNQ1 inh: 7*; hERG rescue: 0; KCNK9 block: inactive

What do the screens show for `COc1ccc2cc(C(=O)C3CCCN(Cc4ccccn4)C3)ccc2c1` (stereo unspecified)?
KCNQ1 pot: inactive; PHOSPHO1 block: 27; KCNK3 block: inactive; KCNQ1 inh: inactive; hERG rescue: -16; KCNK9 block: inactive

What do the screens show for `Cc1ccc(C(=O)CC(=O)c2cccc(F)c2)c(O)c1`?
KCNQ1 pot: 16*; PHOSPHO1 block: 16; KCNK3 block: inactive; KCNQ1 inh: inactive; hERG rescue: 10*; KCNK9 block: inactive

How did C=CCn1c(O)c(N=NC(=S)Nc2cccc(OC)c2)c2ccccc21 do in these assays?
KCNQ1 pot: 8*; PHOSPHO1 block: 14; KCNK3 block: inactive; KCNQ1 inh: inactive; hERG rescue: 25*; KCNK9 block: inactive

Results for CCOC(=O)CC(=O)CSc1nnc2sc3ccccc3n12 ?
PHOSPHO1 block: 64*; KCNK3 block: inactive

Results for O=C(Nc1nnc(-c2ccc3c(c2)CCCC3)o1)c1ccccc1Cl ?
KCNQ1 pot: 12*; PHOSPHO1 block: -3; KCNK3 block: inactive; KCNQ1 inh: inactive; hERG rescue: -3; KCNK9 block: inactive

Results for CCCC(c1nnnn1CC1CCCO1)N1CCN(c2cc(Cl)ccc2C)CC1 (stereo unspecified) ?
KCNQ1 pot: inactive; PHOSPHO1 block: 4; KCNK3 block: inactive; KCNQ1 inh: inactive; hERG rescue: -8; KCNK9 block: inactive

What do the screens show for `Cn1c2ccc(F)cc2c2nnc(SCC(=O)Nc3cccc(O)c3)nc21`?
KCNQ1 pot: inactive; PHOSPHO1 block: 35; KCNK3 block: inactive; KCNQ1 inh: inactive; hERG rescue: 5.2*; KCNK9 block: inactive

What do the screens show for `Cc1cccc(C(=O)Nc2ccc(C(=O)N3CCCCC3C)cc2)c1` (stereo unspecified)?
KCNQ1 pot: inactive; PHOSPHO1 block: 58; KCNK3 block: inactive; KCNQ1 inh: inactive; hERG rescue: -9; KCNK9 block: -7.6*

Results for C=CCn1c(-c2cccn(Cc3ccccc3)c2=O)n[nH]c1=S ?
KCNQ1 pot: inactive; PHOSPHO1 block: -67; KCNK3 block: inactive; KCNQ1 inh: inactive; hERG rescue: -8; KCNK9 block: inactive

Results for Cc1ccc(C23CC4CC(CC(CN)(C4)C2)C3)cc1 ?
KCNQ1 pot: inactive; PHOSPHO1 block: 60*; KCNK3 block: inactive; KCNQ1 inh: inactive; hERG rescue: -9; KCNK9 block: inactive

How did Cc1[nH]c2ccccc2c1/C=C(\C#N)C(=O)NC(C)c1ccccc1 (stereo unspecified) do in these assays?
KCNQ1 pot: inactive; PHOSPHO1 block: 94*; KCNK3 block: inactive; KCNQ1 inh: inactive; hERG rescue: -6; KCNK9 block: inactive

Results for COc1cccc(C(=O)Nc2cc(Cl)c(O)c(Cl)c2)c1 ?
KCNQ1 pot: inactive; PHOSPHO1 block: 28; KCNK3 block: inactive; KCNQ1 inh: inactive; hERG rescue: -5; KCNK9 block: inactive

What do the screens show for `C=CCN1C(=O)C(Cc2cccc(Cl)c2)SC1=Nc1ccc(C(=O)O)cc1` (stereo unspecified)?
KCNQ1 pot: inactive; PHOSPHO1 block: 28; KCNK3 block: inactive; KCNQ1 inh: inactive; hERG rescue: -9; KCNK9 block: inactive

How did CCOC(=O)C1(CCOc2ccccc2)CCN(Cc2ccc3nonc3c2)CC1 do in these assays?
KCNQ1 pot: inactive; PHOSPHO1 block: 68*; KCNK3 block: inactive; KCNQ1 inh: inactive; hERG rescue: -17; KCNK9 block: inactive

What do the screens show for `O=C(O)Cc1cc(I)c(Oc2ccc(O)c(I)c2)c(I)c1`?
KCNQ1 pot: inactive; PHOSPHO1 block: 8; KCNQ1 inh: inactive; hERG rescue: 9.9*; KCNK9 block: inactive

Results for Cc1oc2c(cc(NS(=O)(=O)c3ccc(C(C)C)cc3)c3ccccc32)c1C(=O)O ?
KCNQ1 pot: inactive; PHOSPHO1 block: -14; KCNK3 block: inactive; KCNQ1 inh: 9*; hERG rescue: -10; KCNK9 block: inactive

Source: PubChem BioAssay (several laboratories)
